PMC3077804 (ACS Chemical Biology, 2010)

Molecular target: T1, AarA (Providencia stuartii, UniProt P46116)
T1 sequence (P46116 1-281): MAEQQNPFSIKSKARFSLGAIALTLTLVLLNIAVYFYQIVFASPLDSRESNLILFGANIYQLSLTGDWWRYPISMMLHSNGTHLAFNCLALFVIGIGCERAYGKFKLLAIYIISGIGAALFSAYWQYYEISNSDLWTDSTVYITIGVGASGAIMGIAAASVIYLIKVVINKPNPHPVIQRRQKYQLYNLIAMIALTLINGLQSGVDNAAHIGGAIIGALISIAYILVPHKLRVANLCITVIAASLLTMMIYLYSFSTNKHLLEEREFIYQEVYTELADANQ
Assay: In vitro fluorescent assay
Type: biochemical
Conditions: SAR
Summary of the method: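 Fluorogenic KSp21 peptide (600 nM) cleaved at 24−25 °C by 100 nM AarA or 37 nM chymotrypsin. Buffer: 25 mM Hepes pH 7.4, 5 mM EDTA, 5% glycerol, 0.5% DDM and 20% DMSO (final). Compound was preincubated with enzyme for 30 min at 25 °C, and the reaction was started with peptide. Stopped after 50−60 min, still in the linear phase, with 1 M phosphoric acid pH 1.5; fluorescence read.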

SMILES | inhibitory activity against AarA in the fluorescent assay (in words)
Cc1ccc(S(=O)(=O)N[C@@H](Cc2ccccc2)C(=O)CCl)cc1 [TPCK] | inactive
Cc1ccc(S(=O)(=O)NC(CCCCN)C(=O)CCl)cc1 (centres unmarked) [TLCK] | inactive
